Experimental data published in ChEMBL document CHEMBL5329188, “Design, synthesis, and biological evaluation of 3,3'-diindolylmethane N-linked glycoconjugate as a leishmanial topoisomerase IB inhibitor with reduced cytotoxicity” (RSC Med Chem, 2023).
Calls of active or inactive are those of the source. The calls are words filed in the database; no cut-off is given here.

What was measured:
[1] = test system: Leishmania donovani; assay: Antileishmanial activity against Leishmania donovani MHOM/IN/80/Dd8 promastigotes assessed as reduction in promastigotes viability incubated for 24 hrs by resazurin-based alamar blue dye assay; assay type: functional, organism-based; conditions: MHOM/IN/80/Dd8, 24 h
In short: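 L. donovani DD8 promastigotes, exponential phase, in M199 with 10% heat-inactivated FBS at 24 ± 1 °C, 5×10^6 cells per well. Exposed 24 h to 100, 50, 25, 12.5 and 6.25 μM (1 mM DMSO stocks). Viability read with resazurin (Alamar Blue, 20 μg ml^-1 final), excitation 550 nm and emission 590 nm. Amphotericin B standard. IC50 from curve fit; mean ± SD of three independent experiments.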

[2] = test system: Leishmania donovani; assay: Inhibition of recombinant Leishmania donovani DNA topoisomerase IB mediated relaxation activity expressed in Escherichia coli BL21 (DE3) cells using supercoiled pHOT1 DNA as substrate at 500 uM incubated for 25 mins by EtBr staining based agarose gel electrophoresis analysis relative to control
In short: (§1)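 His-tagged LdTopILS expressed from pET16b plasmids in E. coli BL21(DE3) (0.5 mM IPTG, 22 °C, 12 h) and Ni-NTA purified. Enzyme mixed with supercoiled pHOT1 at 3:1 molar ratio in 25 mM Tris-Cl pH 7.5, 5% glycerol, 50 mM KCl, 0.5 mM DTT, 10 mM MgCl2, 30 μg ml^-1 BSA for 25 min at 37 °C. Controls: CPT 60 μM and DMSO 4% v/v. Products run on 1% agarose, EtBr stained, relaxed vs supercoiled quantified.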

[3] = test system: J774.A1; assay: Cytotoxicity against mouse J774.A1 cells assessed as reduction in viability at 50 uM incubated for 20 hrs by MTT assay; assay type: toxicity, cell-based; conditions: j774.a1, 20 h
In short: (§2)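 J774A.1 murine macrophages in DMEM, 2×10^4 cells per well, adhered overnight. Treated in triplicate at 100, 50, 30, 20 and 10 μM with 0.1% final DMSO (DMSO negative control, amphotericin B positive control) for 20 h. MTT (2.5 mg ml^-1 in PBS) added for 4 h at 37 °C, formazan dissolved in DMSO, OD 570 nm. CC50 from curve fit; mean ± SD of three independent experiments.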

[4] = test system: Leishmania donovani; assay: Inhibition of recombinant Leishmania donovani DNA topoisomerase IB mediated relaxation activity expressed in Escherichia coli BL21 (DE3) cells using supercoiled pHOT1 DNA as substrate at 400 uM incubated for 25 mins by EtBr staining based agarose gel electrophoresis analysis relative to control; in short: as §1
[5] = Cytotoxicity against mouse J774.A1 cells assessed as reduction in viability incubated for 20 hrs by MTT assay; assay type: toxicity, cell-based; in short: as §2
[6] = test system: J774.A1; assay: Cytotoxicity against mouse J774.A1 cells assessed as reduction in viability at 30 uM incubated for 20 hrs by MTT assay; assay type: toxicity, cell-based; conditions: j774.a1, 20 h; in short: as §2
[7] = test system: J774.A1; assay: Cytotoxicity against mouse J774.A1 cells assessed as reduction in viability at 10 uM incubated for 20 hrs by MTT assay; assay type: toxicity, cell-based; conditions: j774.a1, 20 h; in short: as §2
[8] = test system: J774.A1; assay: Cytotoxicity against mouse J774.A1 cells assessed as reduction in viability at 20 uM incubated for 20 hrs by MTT assay; assay type: toxicity, cell-based; conditions: j774.a1, 20 h; in short: as §2
[9] = test system: Leishmania donovani; assay: Inhibition of recombinant Leishmania donovani DNA topoisomerase IB mediated relaxation activity expressed in Escherichia coli BL21 (DE3) cells using supercoiled pHOT1 DNA as substrate at 500 uM incubated for 25 mins by EtBr staining based agarose gel electrophoresis analysis; in short: as §1
[10] = test system: Leishmania donovani; assay: Inhibition of recombinant Leishmania donovani DNA topoisomerase IB mediated relaxation activity expressed in Escherichia coli BL21 (DE3) cells using supercoiled pHOT1 DNA as substrate at 60 uM incubated for 25 mins by EtBr staining based agarose gel electrophoresis analysis
In short: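 LdTopILS was co-expressed from pET16bLdTOP1L and pET16bLdTOP1S in E. coli BL21(DE3), induced with 0.5 mM IPTG at OD600 0.6 for 12 h at 22 °C, and Ni-NTA purified. Enzyme and supercoiled pHOT1 (3:1 molar) ran 25 min at 37 °C in 25 mM Tris-Cl pH 7.5, 5% glycerol, 50 mM KCl, 0.5 mM DTT, 10 mM MgCl2, 30 µg/ml BSA. DMSO 4% v/v was the solvent control. Relaxed versus supercoiled bands were quantified on 1% agarose with EtBr.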

Cc1ccc(C(c2c[nH]c3ccc(Br)cc23)c2c[nH]c3ccc(Br)cc23)cc1
IC50 [1]: 59.2 µM

CC(=O)OC[C@H]1O[C@@H](n2ccc3cc(Br)ccc32)[C@H](OC(C)=O)[C@@H](OC(C)=O)[C@@H]1OC(C)=O
inhibition [2]: > 90%

OC[C@H]1O[C@@H](n2cc(C(c3ccc(F)cc3)c3cn([C@@H]4O[C@H](CO)[C@@H](O)[C@@H](O)[C@H]4O)c4ccc(Br)cc34)c3cc(Br)ccc32)[C@H](O)[C@H](O)[C@@H]1O (some centres undefined)
Activity [3]: 69.77%
IC50 [1]: 27.9 µM
inhibition [4]: 100%
CC50 at 20 h [5]: 89.2 µM
Activity [6]: 70.11%
inhibition [2]: 100%
Activity [7]: 96.25%
Activity [8]: 81.05%

COc1ccc(C(c2c[nH]c3ccccc23)c2c[nH]c3ccccc23)cc1
IC50 [1]: 54.9 µM

O=[N+]([O-])c1ccc(C(c2c[nH]c3cc(Cl)ccc23)c2c[nH]c3cc(Cl)ccc23)cc1
IC50 [1]: 48.4 µM

Clc1ccc(C(c2c[nH]c3cc(Cl)ccc23)c2c[nH]c3cc(Cl)ccc23)cc1
IC50 [1]: 53.2 µM

Fc1ccc(C(c2c[nH]c3cc(Cl)ccc23)c2c[nH]c3cc(Cl)ccc23)cc1
IC50 [1]: > 100 µM

Clc1ccc2c(C(c3ccc(Br)cc3)c3c[nH]c4cc(Cl)ccc34)c[nH]c2c1
IC50 [1]: 74.3 µM

CC(=O)OC[C@H]1O[C@@H](n2cc(C(c3ccc(F)cc3)c3cn([C@@H]4O[C@H](COC(C)=O)[C@@H](OC(C)=O)[C@H](OC(C)=O)[C@H]4OC(C)=O)c4ccc(Br)cc34)c3cc(Br)ccc32)[C@H](OC(C)=O)[C@@H](OC(C)=O)[C@@H]1OC(C)=O
IC50 [1]: 29.1 µM
inhibition [4]: 100%
inhibition [2]: 100%

Brc1ccc(C(c2c[nH]c3ccccc23)c2c[nH]c3ccccc23)cc1
IC50 [1]: 47 µM
inhibition [9]: inactive

Clc1ccc(C(c2c[nH]c3ccc(Br)cc23)c2c[nH]c3ccc(Br)cc23)cc1
IC50 [1]: 41.8 µM
inhibition [9]: inactive

Clc1ccc(C(c2c[nH]c3ccccc23)c2c[nH]c3ccccc23)cc1
IC50 [1]: 57.1 µM

Cc1ccc(C(c2c[nH]c3ccccc23)c2c[nH]c3ccccc23)cc1
IC50 [1]: 54.3 µM

Brc1ccc(C(c2c[nH]c3ccc(Br)cc23)c2c[nH]c3ccc(Br)cc23)cc1
IC50 [1]: > 100 µM

O=[N+]([O-])c1ccc(C(c2c[nH]c3ccc(Br)cc23)c2c[nH]c3ccc(Br)cc23)cc1
IC50 [1]: 48.5 µM

CSc1ccc(C(c2c[nH]c3ccc(Br)cc23)c2c[nH]c3ccc(Br)cc23)cc1
IC50 [1]: > 100 µM

CSc1ccc(C(c2c[nH]c3ccccc23)c2c[nH]c3ccccc23)cc1
IC50 [1]: > 100 µM

Fc1ccc2[nH]cc(C(c3ccc(Cl)cc3)c3c[nH]c4ccc(F)cc34)c2c1
Activity [3]: 26.14%
IC50 [1]: 31.4 µM
CC50 at 20 h [5]: 4.51 µM
Activity [6]: 32.04%
inhibition [9]: inactive
Activity [7]: 40.15%
Activity [8]: 33.53%

O=[N+]([O-])c1ccc(C(c2c[nH]c3ccccc23)c2c[nH]c3ccccc23)cc1
IC50 [1]: > 100 µM

COc1ccc(C(c2c[nH]c3ccc(Br)cc23)c2c[nH]c3ccc(Br)cc23)cc1
IC50 [1]: > 100 µM

Fc1ccc(C(c2c[nH]c3ccc(Br)cc23)c2c[nH]c3ccc(Br)cc23)cc1
Activity [3]: 21.73%
IC50 [1]: 34.8 µM
CC50 at 20 h [5]: 4.45 µM
Activity [6]: 30.34%
inhibition [9]: inactive
Activity [7]: 39.59%
Activity [8]: 34.28%

Fc1ccc(C(c2c[nH]c3ccccc23)c2c[nH]c3ccccc23)cc1
Activity [3]: 15.89%
IC50 [1]: 36.2 µM
CC50 at 20 h [5]: 5.71 µM
Activity [6]: 19.81%
inhibition [9]: inactive
Activity [7]: 26.23%
Activity [8]: 20.05%

CC[C@@]1(O)C(=O)OCc2c1cc1n(c2=O)Cc2cc3ccccc3nc2-1
inhibition [10]: Active

C[C@@H]1[C@H](O)[C@@H](C)/C=C/C=C/C=C/C=C/C=C/C=C/C=C/[C@H](O[C@@H]2O[C@H](C)[C@@H](O)[C@H](N)[C@@H]2O)C[C@@H]2O[C@](O)(C[C@@H](O)C[C@@H](O)[C@H](O)CC[C@@H](O)C[C@@H](O)CC(=O)O[C@H]1C)C[C@H](O)[C@H]2C(=O)O [AMPHOTERICIN B]
IC50 [1]: 0.4 µM

OC[C@H]1O[C@@H](n2ccc3cc(Br)ccc32)[C@H](O)[C@@H](O)[C@@H]1O
inhibition [2]: > 90%
